Reference: ChEMBL document CHEMBL2163238, “Design, synthesis, and biological evaluation of N-alkylated deoxynojirimycin (DNJ) derivatives for the treatment of dengue virus infection” (J Med Chem, 2012)
Converted amounts (≈) assume the structure as drawn. The source made the active and inactive calls. No cut-off for these calls is given here.

Columns and labels:
[1] = Cytotoxicity against human Huh7.5 cells assessed as cell viability by DRAQ5 and Sapphire 700 staining; conditions: huh-7
[2] = Cytotoxicity against MDBK cells assessed as cell viability by MTT assay; assay type: cell-based, Bos taurus; conditions: cattle
[3] = target: CYP2C9 (Homo sapiens, UniProt P11712); assay: Inhibition of human CYP2C9 at 10 uM; assay type: ADME
In short: (§1)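 Inhibition of CYP isoforms by compounds tested at 10 μM, given as percent inhibition; contract in vitro ADME panel.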

[4] = Metabolic stability in mouse liver microsomes at 60 mins; assay type: ADME, Microsome; conditions: read-out: Stability
[5] = tested on: MDBK; assay: Competitive inhibition of endoplasmic reticulum-resident alpha-glucosidase in MDBK cells infected with 1 MOI BVDV assessed as decrease in viral E2 protein mobility at 0.8 to 100 uM after 24 hrs by Western blotting; assay type: cell-based; conditions: Bos taurus
In short: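 MDBK cells infected with BVDV at MOI 1 for 1 h, then compounds at 0.8, 4.0, 20 and 100 μM. Cells lysed in Laemmli buffer, run on 12% polyacrylamide gel and transferred to nitrocellulose. BVDV E2 mobility probed with monoclonal WB166 and β-actin detected in parallel. IR-dye secondary antibody, Odyssey imaging.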

[6] = Antiviral activity against 1 MOI BVDV NADL infected in MDBK cells assessed as reduction in viral titer after 22 hrs; assay type: functional, cell-based, Bovine viral diarrhea virus 1-NADL; conditions: Bovine viral diarrhea virus isolates and strains, MDBK, 22 h
In short: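 MDBK cells (2×10^5) infected 24 h after seeding with BVDV NADL at MOI 1, with 1 h adsorption at 37 °C. Washed, then compounds at 0.1–100 μM. Media harvested 22 h post-infection and plaque-titrated on MDBK under 1% methylcellulose for 3 days. Plaques counted directly or after neutral red staining. EC50 from dose–response curves, mean of 3 independent experiments.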

[7] = Plasma protein binding in rat plasma; assay type: ADME, cell-free; conditions: read-out: PPB (converted)
In short: (§2)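 Binding of compound to human, rat or mouse plasma protein, reported as % bound.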

[8] = Plasma half life in Sprague-Dawley rat at 5 mg/kg, iv; assay type: ADME, organism-based; parameters: dose 5 mg/kg, route intravenous
[9] = tested on: Rattus norvegicus; assay: Volume of distribution in Sprague-Dawley rat at 25 mg/kg, po; assay type: ADME, organism-based; parameters: dose 25 mg/kg, route oral; conditions: in vivo
[10] = tested on: Rattus norvegicus; assay: Acute toxicity in Sprague-Dawley rat assessed as body weight loss at 25 to 200 mg/kg, po after 7 days; assay type: organism-based; parameters: dose 25-200 mg/kg, route oral; conditions: in vivo, 168 h
In short: (§3)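 Single oral dose (25, 50, 100 or 200 mg/kg, or vehicle) given to 10-week-old male rats, 2 per group. Compound dissolved at 20 mM in PBS with 10% Solutol HS15, shaken 6 h at 37 °C. Animals observed 7 days for clinical signs, body weight and food consumption, then sacrificed on day 8.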

[11] = Aqueous solubility in PBS at pH 4; assay type: physicochemical; conditions: buffer
[12] = tested on: Dengue virus; assay: Antiviral activity against 0.01 MOI DENV infected in human Huh7.5 cells assessed as reduction in viral […] protein level at 0.1 to 100 uM after 2 days by Western blotting; assay type: functional, organism-based; conditions: Huh-7
[13] = Cytotoxicity against BHK cells assessed as cell viability by MTT assay; assay type: cell-based, Mesocricetus auratus; conditions: hamster
[14] = target: T1, CYP3A4 (Homo sapiens, UniProt P08684); assay: Inhibition of human CYP3A4 using midazolam as substrate at 10 uM; assay type: ADME; conditions: probe midazolam
In short: (§4)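 Inhibition of CYP isoforms with compound at 10 μM, reported as % inhibition. CYP3A4 run with midazolam or testosterone as substrate.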

[15] = Metabolic stability in human liver microsomes at 60 mins; assay type: ADME, Microsome; conditions: read-out: Stability
[16] = Volume of distribution in Sprague-Dawley rat at 5 mg/kg, iv; assay type: ADME, organism-based; parameters: dose 5 mg/kg, route intravenous; conditions: in vivo
[17] = target: T1, CYP3A4; assay: Inhibition of human CYP3A4 using testosterone as substrate at 10 uM; assay type: ADME; conditions: probe testosterone
In short: as §4

[18] = in vivo; conditions: Sprague-Dawley, rat, po, 25 mg/kg
[19] = Metabolic stability in rat liver microsomes at 60 mins; assay type: ADME, Microsome; conditions: read-out: Stability
[20] = target: T2, CYP1A2 (Homo sapiens, UniProt P05177); assay: Inhibition of human CYP1A2 at 10 uM; assay type: ADME
T2 sequence (P05177 whole entry): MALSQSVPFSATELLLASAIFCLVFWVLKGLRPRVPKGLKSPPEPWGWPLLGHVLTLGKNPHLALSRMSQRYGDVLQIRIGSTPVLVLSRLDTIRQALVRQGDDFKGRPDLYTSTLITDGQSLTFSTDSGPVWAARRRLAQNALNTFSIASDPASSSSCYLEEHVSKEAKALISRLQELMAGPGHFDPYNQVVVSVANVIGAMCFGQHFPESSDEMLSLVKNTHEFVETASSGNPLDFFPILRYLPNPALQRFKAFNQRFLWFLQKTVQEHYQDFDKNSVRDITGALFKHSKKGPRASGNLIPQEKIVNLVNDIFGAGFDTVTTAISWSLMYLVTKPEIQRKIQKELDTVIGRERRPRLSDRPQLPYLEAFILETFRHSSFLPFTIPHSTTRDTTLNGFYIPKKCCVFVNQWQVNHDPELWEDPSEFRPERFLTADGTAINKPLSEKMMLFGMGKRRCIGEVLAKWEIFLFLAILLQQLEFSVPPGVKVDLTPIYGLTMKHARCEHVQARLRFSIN
In short: as §4

[21] = Plasma protein binding in human plasma; assay type: ADME, cell-free; conditions: read-out: PPB (converted)
In short: as §2

[22] = target: CYP2C19 (Homo sapiens, UniProt P33261); assay: Inhibition of human CYP2C19 at 10 uM; assay type: ADME
In short: as §4

[23] = Aqueous solubility in PBS at pH 7.4; assay type: physicochemical; conditions: buffer
[24] = tested on: dengue virus type 2; assay: Antiviral activity against 0.01 MOI DENV-2 NGC infected in BHK cells assessed as reduction in viral titer after 48 hrs; assay type: functional, organism-based
In short: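 BHK cells infected with DENV-2 New Guinea C at MOI 0.01 for 1 h. Inoculum removed, then compounds at 0.1–100 μM for 48 h at 37 °C. Supernatants titrated on Vero monolayers as 10-fold dilutions under 0.5% methylcellulose for 3–5 days. Foci detected by 4G2 immunostaining or crystal violet plaques. EC50 from dose–response curves, mean of 3 independent experiments.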

[25] = tested on: Rattus norvegicus; assay: Acute toxicity in Sprague-Dawley rat assessed as mortality at 25 to 200 mg/kg, po after 7 days; assay type: organism-based; parameters: dose 25-200 mg/kg, route oral; conditions: in vivo, 168 h
[26] = target: CYP2D6 (Homo sapiens, UniProt P10635); assay: Inhibition of human CYP2D6 at 10 uM; assay type: ADME
In short: as §1

[27] = tested on: Rattus norvegicus; assay: Acute toxicity in Sprague-Dawley rat assessed as occurrence of soft feces at 50 to 100 mg/kg, po measured at 1 to 2 days; assay type: organism-based; parameters: route oral; conditions: in vivo
In short: as §3

[28] = tested on: Rattus norvegicus; assay: Acute toxicity in Sprague-Dawley rat assessed as occurrence of diarrhea at 200 mg/kg, po measured at 1 to 2 days; assay type: organism-based; parameters: dose 200 mg/kg, route oral; conditions: in vivo
In short: as §3

[29] = Plasma protein binding in mouse plasma; assay type: ADME, cell-free; conditions: read-out: PPB (converted)
In short: as §2

T1 sequence (P08684 whole entry, canonical isoform): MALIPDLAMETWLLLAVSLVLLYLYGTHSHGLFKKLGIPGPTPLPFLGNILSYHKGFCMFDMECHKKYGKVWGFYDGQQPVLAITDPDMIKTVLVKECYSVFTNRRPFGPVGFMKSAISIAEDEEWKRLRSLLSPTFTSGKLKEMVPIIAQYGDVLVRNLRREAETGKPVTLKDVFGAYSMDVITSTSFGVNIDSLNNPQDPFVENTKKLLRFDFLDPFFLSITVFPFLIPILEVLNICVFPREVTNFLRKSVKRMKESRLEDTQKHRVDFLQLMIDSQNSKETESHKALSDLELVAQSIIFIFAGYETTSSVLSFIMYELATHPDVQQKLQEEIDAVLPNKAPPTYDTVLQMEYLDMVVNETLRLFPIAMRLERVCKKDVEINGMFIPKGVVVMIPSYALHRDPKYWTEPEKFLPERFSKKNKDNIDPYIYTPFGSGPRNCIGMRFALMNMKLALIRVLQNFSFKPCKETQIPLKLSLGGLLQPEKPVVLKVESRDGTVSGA
Chain of CYP2D6 (P10635 whole entry): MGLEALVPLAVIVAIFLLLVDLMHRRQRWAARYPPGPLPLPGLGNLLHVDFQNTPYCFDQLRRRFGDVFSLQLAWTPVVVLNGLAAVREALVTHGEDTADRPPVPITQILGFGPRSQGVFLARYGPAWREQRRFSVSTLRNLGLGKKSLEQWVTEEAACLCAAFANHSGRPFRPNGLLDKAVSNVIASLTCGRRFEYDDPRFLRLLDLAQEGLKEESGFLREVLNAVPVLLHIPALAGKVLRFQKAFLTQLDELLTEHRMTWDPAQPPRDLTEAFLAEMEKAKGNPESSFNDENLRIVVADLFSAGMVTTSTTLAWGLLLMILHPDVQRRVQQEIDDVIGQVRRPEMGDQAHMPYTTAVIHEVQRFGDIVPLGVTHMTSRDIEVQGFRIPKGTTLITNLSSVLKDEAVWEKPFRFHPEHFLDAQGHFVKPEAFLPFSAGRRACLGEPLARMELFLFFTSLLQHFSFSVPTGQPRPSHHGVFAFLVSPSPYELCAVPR
Chain of CYP2C19 (P33261 whole entry): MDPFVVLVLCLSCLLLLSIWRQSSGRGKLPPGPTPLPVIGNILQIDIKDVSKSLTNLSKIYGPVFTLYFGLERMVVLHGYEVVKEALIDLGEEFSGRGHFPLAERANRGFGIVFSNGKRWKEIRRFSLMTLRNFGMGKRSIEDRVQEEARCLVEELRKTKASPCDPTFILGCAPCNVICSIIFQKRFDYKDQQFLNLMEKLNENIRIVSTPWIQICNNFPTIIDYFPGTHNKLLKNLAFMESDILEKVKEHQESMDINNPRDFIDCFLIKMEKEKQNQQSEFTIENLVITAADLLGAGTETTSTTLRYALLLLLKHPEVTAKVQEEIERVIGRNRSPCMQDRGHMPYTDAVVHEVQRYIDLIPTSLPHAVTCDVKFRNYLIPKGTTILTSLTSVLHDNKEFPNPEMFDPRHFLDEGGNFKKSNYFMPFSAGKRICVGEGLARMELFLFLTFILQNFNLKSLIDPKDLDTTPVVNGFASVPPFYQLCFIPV
Chain of CYP2C9 (P11712 whole entry, canonical isoform): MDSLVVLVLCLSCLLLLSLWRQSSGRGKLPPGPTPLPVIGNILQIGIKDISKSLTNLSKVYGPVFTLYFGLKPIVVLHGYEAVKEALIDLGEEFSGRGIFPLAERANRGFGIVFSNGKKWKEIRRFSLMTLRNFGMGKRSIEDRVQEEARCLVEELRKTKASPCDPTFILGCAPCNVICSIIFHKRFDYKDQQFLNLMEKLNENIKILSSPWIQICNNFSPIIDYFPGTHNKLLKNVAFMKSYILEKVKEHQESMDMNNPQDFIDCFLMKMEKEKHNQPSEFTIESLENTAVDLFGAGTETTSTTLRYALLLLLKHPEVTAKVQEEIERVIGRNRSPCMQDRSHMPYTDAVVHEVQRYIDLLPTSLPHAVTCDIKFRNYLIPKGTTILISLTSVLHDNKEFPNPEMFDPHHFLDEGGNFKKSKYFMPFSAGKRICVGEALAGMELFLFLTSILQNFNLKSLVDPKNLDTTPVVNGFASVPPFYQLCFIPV

## OC[C@@H]1[C@@H](O)[C@H](O)[C@@H](O)CN1CCCCCCOc1cc(F)ccc1F
[1]
  Activity: Non-toxic
[2]
  CC50: > 500000 nM
[3]
  inhibition at 10 µM: 7.1%
[4]
  remaining at 1 h: 91%
[5]
  inhibition: Active
[6]
  EC50: 500 nM
[7]
  fraction unbound: 0.32
[8]
  half-life: 1.44 h
[9]
  Vd: 17.2 L/kg
[10]
  Activity: Non-toxic
[11]
  solubility: 296 µM (≈ 111 µg/mL)
[12]
  Activity: Active
[13]
  CC50: > 500000 nM
[14]
  inhibition at 10 µM: 10.9%
[15]
  remaining at 1 h: 91%
[16]
  Vd: 3.1 L/kg
[17]
  inhibition at 10 µM: -1.9%
[18]
  Tmax: 4.2 h
[19]
  remaining at 1 h: 79%
[20]
  inhibition at 10 µM: 24.4%
[21]
  fraction unbound: 0.26
[22]
  inhibition at 10 µM: 1.6%
[23]
  solubility: 292 µM (≈ 110 µg/mL)
[24]
  Activity: Dose-dependent effect
  EC50: 400 nM
[25]
  Activity: Non-toxic
[26]
  inhibition at 10 µM: 11.4%
[27]
  Activity: Toxic
[28]
  Activity: Toxic
[29]
  fraction unbound: 0.23
